From PMC12044415 (RSC Advances, 2025)

Key:
Test in all cases: Cell viability assay
Assay type in all cases: cell-based, human
[1] = system: MRC-5 (normal lung fibroblasts); conditions: read-out: IC50 MRC-5; 96 h of incubation
Outline: (§1)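 Cells cultured per supplier at 37 °C, 5% CO2, and seeded at 1.5 × 10^3 per well. Treated with six concentrations of test compound (0.001, 0.01, 0.1, 1, 10 and 100 μM final), diluted into culture medium from a 10 mM DMSO stock; cisplatin stock in water. Viability read by CellTiter-Glo after 96 h. IC50 from triplicates, error bars as standard deviations.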

[2] = system: A2780cis (cisplatin-resistant ovarian cancer cells); conditions: read-out: IC50 A2780cis; 96 h of incubation
Outline: as §1

U87 (glioblastoma) = conditions: read-out: IC50 U87; 96 h of incubation
Outline: as §1

[3] = system: MDA-MB-231 (triple-negative breast cancer); conditions: read-out: IC50 MDA-MB-231; 96 h of incubation
Outline: as §1

[4] = system: A2780 (cisplatin-sensitive ovarian cancer cells); conditions: read-out: IC50 A2780; 96 h of incubation
Outline: as §1

| Structure (SMILES) | IC50 [1] | IC50 [2] | IC50 (U87 (glioblastoma)) | IC50 [3] | IC50 [4] |
| --- | --- | --- | --- | --- | --- |
| N.N.[Cl][Pt][Cl] [Cisplatin, cisplatin, reference compound] | 4 ± 1 µM | 45 ± 5 µM | 10.4 ± 0.4 µM |  |  |
| C[N+]12CN3CN(C1)C[PH]([Pd]([I])([c]1ccc([N+](=O)[O-])cc1)[PH]14CN5CN(C[N+](C)(C5)C1)C4)(C3)C2.F[P-](F)(F)(F)(F)F.F[P-](F)(F)(F)(F)F [7b] | > 100 µM | 0.18 ± 0.02 µM | 90 ± 10 µM | 6.7 ± 0.9 µM | 3.1 ± 0.3 µM |
